{"source": "paper PMC2956778", "about": "(Biochemical and biophysical research communications, 2010)", "key": {"[1]": {"test_system": "microsomes from bovine brain cerebrum", "experiment": "Ca2+ release from brain microsomes", "conditions": "data not shown"}, "[2]": {"experiment": "Membrane permeability assay", "design": "species or system rabbit"}, "[3]": {"target": "Ca2+-saturated CaM bound to RyR1 (skeletal SR vesicles) (Homo sapiens, UniProt P0DP23)", "experiment": "[35S]CaM binding to skeletal SR vesicles", "design": "species or system rabbit", "conditions": "for Effect on [35S]CaM binding to SR vesicles: LPC effect probably an artefact (also decreased nonspecific binding)"}, "[4]": {"test_system": "microsomes from bovine brain cerebrum"}, "[5]": {"test_system": "complex between CaM and the peptide representing the CaM-binding domain of RyR1", "conditions": "cited from earlier work"}, "[6]": {"target": "RyR1 (skeletal SR vesicles) (Oryctolagus cuniculus, UniProt P11716)", "sequence (P11716 whole entry)": "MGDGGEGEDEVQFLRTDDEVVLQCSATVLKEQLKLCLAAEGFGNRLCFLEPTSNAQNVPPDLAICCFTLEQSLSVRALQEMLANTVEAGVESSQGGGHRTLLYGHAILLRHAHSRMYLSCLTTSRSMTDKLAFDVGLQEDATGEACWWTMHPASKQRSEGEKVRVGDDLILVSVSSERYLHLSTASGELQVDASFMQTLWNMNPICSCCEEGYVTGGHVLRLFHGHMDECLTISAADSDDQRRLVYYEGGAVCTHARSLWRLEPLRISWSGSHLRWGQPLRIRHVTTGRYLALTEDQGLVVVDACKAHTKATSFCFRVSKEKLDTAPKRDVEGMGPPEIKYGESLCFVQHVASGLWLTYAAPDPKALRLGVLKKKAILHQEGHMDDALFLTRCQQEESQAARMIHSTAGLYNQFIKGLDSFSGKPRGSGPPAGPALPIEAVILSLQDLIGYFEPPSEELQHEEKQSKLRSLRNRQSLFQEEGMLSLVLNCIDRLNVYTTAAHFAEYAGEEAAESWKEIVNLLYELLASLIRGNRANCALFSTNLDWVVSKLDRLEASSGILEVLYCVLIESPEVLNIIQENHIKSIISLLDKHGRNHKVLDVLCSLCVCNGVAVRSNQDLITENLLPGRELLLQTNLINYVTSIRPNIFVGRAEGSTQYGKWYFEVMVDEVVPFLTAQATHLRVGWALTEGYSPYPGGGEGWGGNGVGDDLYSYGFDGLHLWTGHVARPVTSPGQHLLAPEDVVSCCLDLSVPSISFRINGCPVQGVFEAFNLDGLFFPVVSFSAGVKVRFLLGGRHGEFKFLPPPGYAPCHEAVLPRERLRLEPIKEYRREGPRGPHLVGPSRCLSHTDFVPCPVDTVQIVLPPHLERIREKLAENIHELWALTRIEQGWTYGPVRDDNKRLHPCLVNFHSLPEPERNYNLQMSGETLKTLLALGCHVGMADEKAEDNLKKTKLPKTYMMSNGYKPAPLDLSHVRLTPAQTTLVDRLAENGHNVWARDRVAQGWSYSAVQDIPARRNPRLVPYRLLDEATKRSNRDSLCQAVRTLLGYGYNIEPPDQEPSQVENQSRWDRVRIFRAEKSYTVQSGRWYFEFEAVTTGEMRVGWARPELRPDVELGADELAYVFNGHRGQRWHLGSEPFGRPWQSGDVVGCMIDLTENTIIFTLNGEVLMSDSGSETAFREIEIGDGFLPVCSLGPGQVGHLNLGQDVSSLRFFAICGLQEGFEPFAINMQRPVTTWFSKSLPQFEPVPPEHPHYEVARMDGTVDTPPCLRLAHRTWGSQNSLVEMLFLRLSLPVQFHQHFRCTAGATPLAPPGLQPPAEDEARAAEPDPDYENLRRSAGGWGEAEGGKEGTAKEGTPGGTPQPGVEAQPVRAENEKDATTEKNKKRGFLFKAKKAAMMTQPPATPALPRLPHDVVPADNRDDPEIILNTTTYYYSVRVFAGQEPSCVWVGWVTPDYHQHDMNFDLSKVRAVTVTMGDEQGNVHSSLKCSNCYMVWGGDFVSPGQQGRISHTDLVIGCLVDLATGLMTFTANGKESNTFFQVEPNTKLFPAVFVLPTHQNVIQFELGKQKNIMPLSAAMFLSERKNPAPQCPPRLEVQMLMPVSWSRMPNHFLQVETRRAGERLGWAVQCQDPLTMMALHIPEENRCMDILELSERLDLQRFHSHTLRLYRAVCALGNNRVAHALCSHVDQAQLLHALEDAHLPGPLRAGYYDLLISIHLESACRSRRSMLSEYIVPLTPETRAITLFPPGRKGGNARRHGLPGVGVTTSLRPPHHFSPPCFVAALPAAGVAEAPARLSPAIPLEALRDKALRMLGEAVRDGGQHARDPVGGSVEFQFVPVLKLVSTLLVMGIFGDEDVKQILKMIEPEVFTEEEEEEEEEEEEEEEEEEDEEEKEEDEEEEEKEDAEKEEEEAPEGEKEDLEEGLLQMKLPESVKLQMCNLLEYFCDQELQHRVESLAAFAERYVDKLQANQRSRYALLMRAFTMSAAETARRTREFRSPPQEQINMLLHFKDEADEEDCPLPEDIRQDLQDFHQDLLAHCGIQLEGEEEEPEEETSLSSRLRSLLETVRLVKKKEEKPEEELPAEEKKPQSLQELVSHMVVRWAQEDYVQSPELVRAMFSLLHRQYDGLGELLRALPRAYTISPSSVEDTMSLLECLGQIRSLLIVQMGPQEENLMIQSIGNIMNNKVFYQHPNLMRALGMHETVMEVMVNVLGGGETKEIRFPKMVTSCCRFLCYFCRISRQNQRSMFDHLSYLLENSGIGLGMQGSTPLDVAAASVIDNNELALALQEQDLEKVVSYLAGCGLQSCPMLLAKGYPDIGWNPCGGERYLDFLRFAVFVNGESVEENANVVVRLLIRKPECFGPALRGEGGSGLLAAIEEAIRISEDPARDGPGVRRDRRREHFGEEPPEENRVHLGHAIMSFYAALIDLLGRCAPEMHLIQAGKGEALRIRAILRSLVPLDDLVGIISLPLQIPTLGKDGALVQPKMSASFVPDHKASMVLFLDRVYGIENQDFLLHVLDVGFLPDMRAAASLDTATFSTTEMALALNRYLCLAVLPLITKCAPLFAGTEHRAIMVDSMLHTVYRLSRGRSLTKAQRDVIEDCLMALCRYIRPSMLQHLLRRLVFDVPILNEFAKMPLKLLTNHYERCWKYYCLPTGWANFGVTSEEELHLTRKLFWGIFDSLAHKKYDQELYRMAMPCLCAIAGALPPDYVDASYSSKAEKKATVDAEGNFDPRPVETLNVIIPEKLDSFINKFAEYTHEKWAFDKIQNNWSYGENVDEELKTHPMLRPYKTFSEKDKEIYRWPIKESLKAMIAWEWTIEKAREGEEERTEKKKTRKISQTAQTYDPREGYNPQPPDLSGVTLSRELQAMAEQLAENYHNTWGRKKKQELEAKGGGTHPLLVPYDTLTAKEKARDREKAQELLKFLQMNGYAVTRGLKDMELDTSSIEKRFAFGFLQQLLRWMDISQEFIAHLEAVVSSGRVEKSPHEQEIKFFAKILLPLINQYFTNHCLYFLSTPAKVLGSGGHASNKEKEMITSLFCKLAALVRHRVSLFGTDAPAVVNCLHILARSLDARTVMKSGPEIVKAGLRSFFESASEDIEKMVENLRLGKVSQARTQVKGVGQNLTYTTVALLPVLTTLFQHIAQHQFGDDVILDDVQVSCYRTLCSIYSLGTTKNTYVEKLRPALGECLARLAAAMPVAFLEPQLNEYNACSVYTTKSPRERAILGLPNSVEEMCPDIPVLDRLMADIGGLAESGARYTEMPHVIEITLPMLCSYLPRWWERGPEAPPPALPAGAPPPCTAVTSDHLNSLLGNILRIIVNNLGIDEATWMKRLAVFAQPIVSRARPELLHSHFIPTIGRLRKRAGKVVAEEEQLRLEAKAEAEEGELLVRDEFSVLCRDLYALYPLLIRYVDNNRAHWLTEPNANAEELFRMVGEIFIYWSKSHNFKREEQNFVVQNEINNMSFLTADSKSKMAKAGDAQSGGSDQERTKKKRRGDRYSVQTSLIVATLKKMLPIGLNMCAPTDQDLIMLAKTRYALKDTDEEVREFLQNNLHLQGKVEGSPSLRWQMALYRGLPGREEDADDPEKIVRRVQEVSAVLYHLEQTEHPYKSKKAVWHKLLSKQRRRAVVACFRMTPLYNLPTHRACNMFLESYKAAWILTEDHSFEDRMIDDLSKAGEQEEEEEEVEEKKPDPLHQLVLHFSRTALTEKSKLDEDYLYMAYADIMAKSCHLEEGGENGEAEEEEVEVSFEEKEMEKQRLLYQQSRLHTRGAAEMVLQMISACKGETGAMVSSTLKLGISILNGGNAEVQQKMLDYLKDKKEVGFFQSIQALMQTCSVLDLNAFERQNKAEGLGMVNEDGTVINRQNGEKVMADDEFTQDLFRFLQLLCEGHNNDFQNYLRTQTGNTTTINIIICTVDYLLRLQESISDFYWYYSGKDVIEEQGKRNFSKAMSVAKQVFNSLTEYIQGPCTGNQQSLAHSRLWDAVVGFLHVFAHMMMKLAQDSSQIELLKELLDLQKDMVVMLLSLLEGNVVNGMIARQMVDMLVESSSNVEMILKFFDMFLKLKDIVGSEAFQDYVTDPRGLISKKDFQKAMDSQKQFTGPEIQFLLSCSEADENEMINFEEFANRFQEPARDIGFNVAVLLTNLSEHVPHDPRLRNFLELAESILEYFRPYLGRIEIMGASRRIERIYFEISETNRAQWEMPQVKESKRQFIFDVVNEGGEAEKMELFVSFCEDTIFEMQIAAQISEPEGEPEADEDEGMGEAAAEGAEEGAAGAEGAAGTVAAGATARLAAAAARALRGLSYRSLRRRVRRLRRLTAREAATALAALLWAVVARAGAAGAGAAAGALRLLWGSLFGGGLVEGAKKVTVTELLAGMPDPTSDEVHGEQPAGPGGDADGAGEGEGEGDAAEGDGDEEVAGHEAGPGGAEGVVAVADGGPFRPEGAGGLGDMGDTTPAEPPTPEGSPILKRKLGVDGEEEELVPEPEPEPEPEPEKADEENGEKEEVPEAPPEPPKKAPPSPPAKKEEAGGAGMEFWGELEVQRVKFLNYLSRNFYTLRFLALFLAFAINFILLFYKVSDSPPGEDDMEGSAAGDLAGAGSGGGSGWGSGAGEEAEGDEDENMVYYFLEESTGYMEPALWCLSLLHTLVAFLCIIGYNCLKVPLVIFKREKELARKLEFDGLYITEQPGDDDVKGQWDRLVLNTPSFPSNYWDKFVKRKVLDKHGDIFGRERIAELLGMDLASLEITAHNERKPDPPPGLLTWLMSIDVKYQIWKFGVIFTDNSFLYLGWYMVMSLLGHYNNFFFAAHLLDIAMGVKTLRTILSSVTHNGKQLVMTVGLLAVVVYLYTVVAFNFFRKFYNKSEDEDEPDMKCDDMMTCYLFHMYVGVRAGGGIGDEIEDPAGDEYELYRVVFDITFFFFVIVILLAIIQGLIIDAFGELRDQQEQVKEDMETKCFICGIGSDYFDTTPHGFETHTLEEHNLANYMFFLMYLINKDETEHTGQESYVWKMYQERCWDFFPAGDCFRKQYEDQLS", "experiment": "[3H]ryanodine binding to skeletal SR vesicles", "design": "species or system rabbit", "conditions": "for Effect on [3H]ryanodine binding: 50 μM free Ca2+"}, "purified RyR1": {"target": "purified RyR1 (Oryctolagus cuniculus, UniProt P11716)", "sequence (P11716 whole entry)": "as above", "experiment": "Single channel recordings of purified RyR1 in planar lipid bilayers", "assay_type": "biochemical, rabbit", "conditions": "for Ac1 / Ac2 / Ao1 / Ao2 / Po / τc1 / τc2 (lifetime of the second closed state) / τo1 / τo2 / No. of events: +1 μM SPC; for No. of events: 2 min recordings; for Single channel open probability (Po), representative recording: after 1 μM SPC cis", "outline": "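Purified RyR1 from rabbit SR: CHAPS-solubilised, sucrose-gradient purified, reconstituted into phosphatidylcholine liposomes, fused cis into PE:PS:PC (5:3:2) n-decane bilayers. Symmetrical 0.25 M KCl, 20 mM K-HEPES pH 7.4, 22 μM free Ca²⁺ cis. Test compound added cis. For +CaM, 30 min room-temperature preincubation with 1 μM CaM, then 100 nM CaM cis. Recorded at ±35 mV, sampled 10 kHz, filtered 2 kHz, ≥2 min per condition. Dwell times fitted by maximum likelihood to exponential sums.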"}}, "note": "“Also recorded” adds a separate entry of the source. Where two headings read alike, the source gives them in different places."}
{"molecule": "Cn1c(=O)c2c(ncn2C)n(C)c1=O", "note": "[caffeine]", "values": [{"measurement": "Ca2+ release from brain microsomes", "setting": "[1]; 5 mM caffeine", "result": "only had minor effects"}]}
{"molecule": "CC(C)[C@@]1(O)[C@@H](OC(=O)c2ccc[nH]2)[C@@]2(O)[C@@]3(C)C[C@]4(O)O[C@@]5([C@H](O)[C@@H](C)CC[C@]35O)[C@@]2(O)[C@@]14C", "note": "[ryanodine]", "values": [{"measurement": "Ca2+ release from brain microsomes", "setting": "[1]; 1 μM ryanodine", "result": "only had minor effects"}]}
{"molecule": "C[C@H](CCC(=O)NCCC[N+](C)(C)CCCS(=O)(=O)[O-])[C@H]1CC[C@H]2[C@@H]3[C@H](O)C[C@@H]4C[C@H](O)CC[C@]4(C)[C@H]3C[C@H](O)[C@]12C", "note": "[CHAPS]", "values": [{"measurement": "Effect on glucose permeability of SR vesicles", "setting": "[2]; 1% CHAPS detergent", "result": "released a large amount of stored glucose"}]}
{"molecule": "CCCCCCCC/C=C\\CCCCCCCC(=O)OC[C@@H](O)COP(=O)([O-])OCC[N+](C)(C)C", "note": "[LPC, oleoyl-lysophosphatidylcholine]", "values": [{"measurement": "Effect on glucose permeability of SR vesicles", "setting": "[2]; 50 μM lysophospholipid", "result": "do not disrupt the permeability barrier"}, {"measurement": "Effect on [35S]CaM binding to SR vesicles", "setting": "[3]", "result": "decreased; also recorded: significantly decrease"}, {"measurement": "Ca2+ release from brain microsomes", "setting": "[4]", "result": "released a large amount of Ca^2+"}, {"measurement": "Effect in peptide binding experiments", "setting": "[5]", "result": "without action"}]}
{"molecule": "CCCCCCCCCCCCC/C=C/[C@@H](O)[C@@H](N)COP(=O)(O)OCC[N+](C)(C)C", "note": "[SPC, D-erythro-sphingosylphosphorylcholine]", "values": [{"measurement": "Effect on glucose permeability of SR vesicles", "setting": "[2]; 50 μM lysophospholipid", "result": "do not disrupt the permeability barrier"}, {"measurement": "Hill-slope of [35S]CaM displacement", "setting": "[3]", "result": "2.3 ± 0.7"}, {"measurement": "Effect on [35S]CaM binding to SR vesicles", "setting": "[3]", "result": "significantly decrease"}, {"measurement": "Ca2+ release from brain microsomes", "setting": "[4]", "result": "released a large amount of Ca^2+"}, {"measurement": "Hill-slope of [3H]ryanodine binding dose-response", "setting": "[6]; absence of CaM, oxidizing conditions (5 mM GSSG)", "result": "−2.9 ± 0.2"}, {"measurement": "Hill-slope of [3H]ryanodine binding dose-response", "setting": "[6]; absence of CaM, reducing conditions (5 mM GSH)", "result": "−1.7 ± 0.04"}, {"measurement": "Effect on [3H]ryanodine binding", "setting": "[6]; presence of CaM", "result": "did not significantly alter"}, {"measurement": "Ac1", "setting": "purified RyR1; 22 μM Ca2+", "result": "0.994 ± 0.003"}, {"measurement": "Ac2", "setting": "purified RyR1; 22 μM Ca2+", "result": "0.006 ± 0.003"}, {"measurement": "Ao1", "setting": "purified RyR1; 22 μM Ca2+", "result": "0.81 ± 0.18"}, {"measurement": "Ao2", "setting": "purified RyR1; 22 μM Ca2+", "result": "0.19 ± 0.18"}, {"measurement": "Po", "setting": "purified RyR1; 22 μM Ca2+", "result": "0.24 ± 0.10"}, {"measurement": "τc1", "setting": "purified RyR1; 22 μM Ca2+", "result": "1.07 ± 0.68", "unit": "ms"}, {"measurement": "τc2 (lifetime of the second closed state)", "setting": "purified RyR1; 22 μM Ca2+", "result": "452 ± 140", "unit": "ms"}, {"measurement": "τo1", "setting": "purified RyR1; 22 μM Ca2+", "result": "0.24 ± 0.19", "unit": "ms"}, {"measurement": "τo2", "setting": "purified RyR1; 22 μM Ca2+", "result": "5.09 ± 3.32", "unit": "ms"}, {"measurement": "Ac1", "setting": "purified RyR1; 22 μM Ca2+ and 100 nM CaM", "result": "0.96 ±0.03"}, {"measurement": "Ac2", "setting": "purified RyR1; 22 μM Ca2+ and 100 nM CaM", "result": "0.04 ± 0.03"}, {"measurement": "Ao1", "setting": "purified RyR1; 22 μM Ca2+ and 100 nM CaM", "result": "0.94 ± 0.05"}, {"measurement": "Ao2", "setting": "purified RyR1; 22 μM Ca2+ and 100 nM CaM", "result": "0.06 ± 0.05"}, {"measurement": "Po", "setting": "purified RyR1; 22 μM Ca2+ and 100 nM CaM", "result": "0.18 ± 0.09"}, {"measurement": "τc1", "setting": "purified RyR1; 22 μM Ca2+ and 100 nM CaM", "result": "2.81 ± 1.66", "unit": "ms"}, {"measurement": "τc2 (lifetime of the second closed state)", "setting": "purified RyR1; 22 μM Ca2+ and 100 nM CaM", "result": "619 ± 242", "unit": "ms"}, {"measurement": "τo1", "setting": "purified RyR1; 22 μM Ca2+ and 100 nM CaM", "result": "0.16 ± 0.12", "unit": "ms"}, {"measurement": "τo2", "setting": "purified RyR1; 22 μM Ca2+ and 100 nM CaM", "result": "3.12 ± 2.10", "unit": "ms"}, {"measurement": "No. of events", "setting": "purified RyR1; 22 μM Ca2+ and 100 nM CaM", "result": "10,392 ±2633"}, {"measurement": "No. of events", "setting": "purified RyR1; 22 μM Ca2+", "result": "9767 ± 1884"}, {"measurement": "Single channel open probability (Po), representative recording", "setting": "purified RyR1; 100 nM CaM, control Po 0.15", "result": 0.05}, {"measurement": "Single channel open probability (Po), representative recording", "setting": "purified RyR1; absence of CaM, control Po 0.51", "result": 0.16}, {"measurement": "IC50", "setting": "[5]; read-out: IC50 in peptide binding assays", "result": "19.4 ± 1.4", "unit": "µM"}]}
{"molecule": "CCCCCCCCCCCCC/C=C/[C@@H](O)[C@@H](N)COP(=O)(O)O", "note": "[S1P, D-erythro-sphingosine-1-phosphate]", "values": [{"measurement": "Effect on glucose permeability of SR vesicles", "setting": "[2]; 50 μM lysophospholipid", "result": "do not disrupt the permeability barrier"}, {"measurement": "Effect on [35S]CaM binding to SR vesicles", "setting": "[3]", "result": "ineffective"}, {"measurement": "Effect on [3H]ryanodine binding", "setting": "[6]; absence of CaM", "result": "minor inhibitory effect"}, {"measurement": "Effect on [3H]ryanodine binding", "setting": "[6]; presence of CaM", "result": "further decreased"}]}
{"molecule": "CCCCCCCC/C=C\\CCCCCCCC(=O)OCC(O)COP(=O)(O)O", "note": "(centres unmarked) [LPA, oleoyl-lysophosphatidic acid]", "values": [{"measurement": "Effect on glucose permeability of SR vesicles", "setting": "[2]; 50 μM lysophospholipid", "result": "do not disrupt the permeability barrier"}, {"measurement": "Effect on [35S]CaM binding to SR vesicles", "setting": "[3]", "result": "ineffective"}, {"measurement": "Ca2+ release from brain microsomes", "setting": "[4]", "result": "released a large amount of Ca^2+"}]}
